Measurements gathered from unrelated publications.
Protocols differ between the studies behind these lines.
Target: Sodium-dependent serotonin transporter (SLC6A4, Homo sapiens, UniProt P31645)

Structure (SMILES) | read-out | mode | method | cell line | tested at | inhibition
CCN(Cc1ccccc1C(F)(F)F)C(=O)C1CCN(S(=O)(=O)c2ccc3[nH]ncc3c2)CC1 | ligand displacement | – | radioligand | – | 10 µM | 2%
O=C1N=C(N2CCCCN2)S/C1=C\c1ccc(F)cc1O | ligand displacement | – | radioligand | – | 10 µM | < 10%
COc1ccc(-n2nc(OCCCN3CCCCC3)ccc2=O)cc1 | ligand displacement | – | – | – | 1 µM | 43.6%
COc1cc(NC(C)=O)c(Cl)cc1C(=O)Nc1nccs1 | cell-free assay | – | – | – | 10 µM | -12.3%
N#Cc1cc(Cn2c(N3CCCC3)nc3ccccc32)ccc1F | ligand displacement | – | – | – | 10 µM | -16.9%
CN1CCN(CCCOc2ccc(=O)n(-c3ccc(Cl)c(Cl)c3)n2)CC1 | ligand displacement | – | – | – | 1 µM | 21.7%
CCCNc1nc2ccccc2n1Cc1ccc(Cl)cc1 | ligand displacement | – | – | – | 10 µM | -8.27%
CN(C)CCCN1c2ccccc2CCc2ccccc21 | transporter uptake | inhibitor | radiometric | COS-7 | 4 nM | 19.6%
O=C(c1ccc(Cl)cc1)N(Cc1ccccc1)C1CCCCC1 | cell-free assay | – | – | – | 10 µM | -7.1%
CCN(CC)c1ccc(C2Nc3ccc(C(=O)c4ccccc4)cc3NC3=C2C(=O)CC(C)(C)C3)cc1 (stereo not shown) | ligand displacement | – | radioligand | – | 10 µM | 57%
